In ChEMBL document CHEMBL1125770, “Synthesis and antitumor properties of activated cyclophosphamide analogues” (J Med Chem, 1991):

Experiments:
[1] = Half-life in 4:6 acetone/ 1.0 M HEPES buffer, pH 7.4, 37 degree celsius; assay type: ADME
Method in brief: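 Generation of 4 from the 4-hydroxy compounds followed by ³¹P NMR in 4:6 acetone/1.0 M HEPES, pH 7.4, 37 °C; half-time of phosphoramide mustard release recorded.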

L1210 [2] = experiment: In vivo antitumor activity against intraperitoneal murine cyclophosphamide resistant L1210 Leukemia cells at 340 umol/kg; assay type: functional, Mus musculus
Method in brief: (§1)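 NCI L1210 protocol. Tumor propagated in DBA/2 mice; tests done in B6D2F1 mice, six per group, given 10⁶ L1210 cells ip. One ip dose of drug suspended in 2% (carboxymethyl)cellulose (or vehicle alone) given 24 h later. Survival followed daily for 30 days. %T/C = 100 × treated/control survival time.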

L1210 [3] = experiment: In vivo antitumor activity against intraperitoneal murine wild type L1210 Leukemia cells at 680 umol/kg; assay type: functional, Mus musculus; method in brief: as §1
L1210 [4] = experiment: In vivo antitumor activity against intraperitoneal murine cyclophosphamide resistant L1210 Leukemia cells at 510 umol/kg; assay type: functional, Mus musculus; method in brief: as §1
L1210 [5] = experiment: In vitro antitumor activity against wild-type L1210/0 cells; assay type: functional, Mus musculus
Method in brief: (§2)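 Clonogenic assay on L1210 and P388 leukemia cells, wild-type (/O) and cyclophosphamide-resistant (/CP) lines, with 1-h drug exposure. LC99 is the concentration that cuts colony formation to 1% of control. It comes from linear regression of log survival vs concentration, at least three determinations.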

L1210 [6] = experiment: In vivo antitumor activity against intraperitoneal murine wild type L1210 Leukemia cells at 170 umol/kg; assay type: functional, Mus musculus; method in brief: as §1
L1210 [7] = experiment: In vivo antitumor activity against intraperitoneal murine cyclophosphamide resistant L1210 Leukemia cells at 170 umol/kg; assay type: functional, Mus musculus; method in brief: as §1
L1210 [8] = experiment: In vivo antitumor activity against intraperitoneal murine wild type L1210 Leukemia cells at 340 umol/kg; assay type: functional, Mus musculus; method in brief: as §1
P388 [9] = experiment: In vitro antitumor activity against cyclophosphamide-resistant P388/CP cells; assay type: functional, Mus musculus; method in brief: as §2
P388 [10] = experiment: Resistance factor for LC99 of resistant (P388/CP) to that of LC99 for wild type (P388/0).; assay type: functional, Mus musculus
Method in brief: (§3)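 Resistance factor is LC99 in the cyclophosphamide-resistant line divided by LC99 in the matching wild-type line. Each LC99 comes from a clonogenic assay with 1-h drug exposure, by linear regression of log survival vs concentration, at least three determinations.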

L1210 [11] = experiment: In vivo antitumor activity against intraperitoneal murine wild type L1210 Leukemia cells at 510 umol/kg; assay type: functional, Mus musculus; method in brief: as §1
L1210 [12] = experiment: In vitro antitumor activity against cyclophosphamide-resistant L1210/CP cells; assay type: functional, Mus musculus; method in brief: as §2
L1210 [13] = experiment: Resistance factor for LC99 of resistant (L1210/CP) to that of LC99 for wild type (L1210/0).; assay type: functional, Mus musculus; method in brief: as §3
P388 [14] = experiment: In vitro antitumor activity against wild-type P388/0 cells; assay type: functional, Mus musculus; method in brief: as §2
L1210 [15] = experiment: In vivo antitumor activity against intraperitoneal murine cyclophosphamide resistant L1210 Leukemia cells at 680 umol/kg; assay type: functional, Mus musculus; method in brief: as §1

| Compound | half-life [1] | T/C (L1210 [2]) | T/C (L1210 [3]) | T/C (L1210 [4]) | LC99 (L1210 [5]) | T/C (L1210 [6]) | T/C (L1210 [7]) | T/C (L1210 [8]) | LC99 (P388 [9]) | RF (P388 [10]) | T/C (L1210 [11]) | LC99 (L1210 [12]) | RF (L1210 [13]) | LC99 (P388 [14]) | T/C (L1210 [15]) |
| --- | --- | --- | --- | --- | --- | --- | --- | --- | --- | --- | --- | --- | --- | --- | --- |
| O=[P@]1(N(CCCl)CCCl)N[C@H](OO)C[C@@H](c2ccncc2)O1 | 1.83 h | 131% | 190% | 138% | 53 µM | 130% | 119% | 150% | 23 µM | 0.5 | 160% | 57 µM | 1.1 | 44 µM | 150% |
| O=[P@]1(N(CCCl)CCCl)N[C@H](OO)C[C@@H](c2ccccc2)O1 | 2.17 h |  |  |  | 9 µM | 117% |  | 144% | 15 µM | 2.5 |  | 29 µM | 3.2 | 6 µM |  |
| O=[P@]1(N(CCCl)CCCl)N[C@H](OO)C[C@@H](c2cccnc2)O1 | 1.75 h |  |  |  | 36 µM |  |  |  | 34 µM | 1 |  | 56 µM | 1.6 | 33 µM |  |
| C[C@@H]1C[C@@H](OO)N[P@](=O)(N(CCCl)CCCl)O1 | > 8.33 h |  |  |  | 39 µM |  |  | 138% | 69 µM | 2.7 |  | 180 µM | 4.6 | 26 µM |  |
| O=[P@]1(N(CCCl)CCCl)N[C@H](OO)C[C@@H](CCc2ccccc2)O1 | > 8.33 h |  |  |  | 13 µM |  |  | 106% | 5 µM | 0.5 |  | 9 µM | 0.7 | 10 µM |  |
| O=[P@]1(N(CCCl)CCCl)N[C@H](OO)C[C@@H](c2ccc(F)cc2)O1 | 3.42 h |  |  |  | 7 µM |  |  | 163% | 5 µM | 1.2 | 188% | 8 µM | 1.2 | 6 µM |  |
| O=[P@@]1(N(CCCl)CCCl)N[C@H](OO)C[C@@H](c2ccccc2)O1 | 1.53 h |  |  |  | 20 µM |  |  |  | 21 µM | 1.3 |  | 26 µM | 1.3 | 16 µM |  |
| CC(C)[C@@H]1C[C@@H](OO)N[P@](=O)(N(CCCl)CCCl)O1 | > 8.33 h |  |  |  | 110 µM |  |  |  |  | 0.7 |  | 86 µM | 1 | 61 µM |  |
| Cc1ccc([C@@H]2C[C@@H](OO)N[P@](=O)(N(CCCl)CCCl)O2)cc1 | 4 h |  | 175% |  | 5 µM |  |  | 150% | 3 µM | 1 | 175% | 6 µM | 1.2 | 3 µM |  |
| O=[N+]([O-])c1ccc([C@@H]2C[C@@H](OO)N[P@](=O)(N(CCCl)CCCl)O2)cc1 | 3.17 h |  | 205% |  | 8 µM |  |  | 163% | 3 µM | 0.4 | 185% | 8 µM | 1 | 7 µM |  |
| O=P1(N(CCCl)CCCl)NCCCO1 (stereo not given) [CYCLOPHOSPHAMIDE ANHYDROUS] |  | 95% |  | 110% |  | 150% | 105% |  |  |  | 208% |  |  |  |  |
| O=P1(N(CCCl)CCCl)NC(OO)CCO1 (stereo not given) [PERFOSFAMIDE] | 0.25 h | 110% |  |  | 8 µM | 140% | 115% | 171% | 60 µM | 10 |  | 140 µM | 17 | 6 µM |  |
